# According to ChEMBL document CHEMBL1914416, “Discovery of pyridine-2-ones as novel class of multidrug resistance (MDR) modulators: first structure-activity relationships” (Bioorg Med Chem, 2011):
# Columns and labels:
# [1] = molecular target: T1, ATP-dependent translocase ABCB1 (Homo sapiens, UniProt P08183); assay: Reversal of human MDR1-mediated rhodamine 123 uptake in mouse L5178Y cells assessed as fluorescence activity ratio at 10 mM by flow cytometry relative to non p-gp expressing parental cell line; format: cell-based; conditions: in the assay text read “10 µM” for “10 mM”
# T1 sequence (P08183 whole entry): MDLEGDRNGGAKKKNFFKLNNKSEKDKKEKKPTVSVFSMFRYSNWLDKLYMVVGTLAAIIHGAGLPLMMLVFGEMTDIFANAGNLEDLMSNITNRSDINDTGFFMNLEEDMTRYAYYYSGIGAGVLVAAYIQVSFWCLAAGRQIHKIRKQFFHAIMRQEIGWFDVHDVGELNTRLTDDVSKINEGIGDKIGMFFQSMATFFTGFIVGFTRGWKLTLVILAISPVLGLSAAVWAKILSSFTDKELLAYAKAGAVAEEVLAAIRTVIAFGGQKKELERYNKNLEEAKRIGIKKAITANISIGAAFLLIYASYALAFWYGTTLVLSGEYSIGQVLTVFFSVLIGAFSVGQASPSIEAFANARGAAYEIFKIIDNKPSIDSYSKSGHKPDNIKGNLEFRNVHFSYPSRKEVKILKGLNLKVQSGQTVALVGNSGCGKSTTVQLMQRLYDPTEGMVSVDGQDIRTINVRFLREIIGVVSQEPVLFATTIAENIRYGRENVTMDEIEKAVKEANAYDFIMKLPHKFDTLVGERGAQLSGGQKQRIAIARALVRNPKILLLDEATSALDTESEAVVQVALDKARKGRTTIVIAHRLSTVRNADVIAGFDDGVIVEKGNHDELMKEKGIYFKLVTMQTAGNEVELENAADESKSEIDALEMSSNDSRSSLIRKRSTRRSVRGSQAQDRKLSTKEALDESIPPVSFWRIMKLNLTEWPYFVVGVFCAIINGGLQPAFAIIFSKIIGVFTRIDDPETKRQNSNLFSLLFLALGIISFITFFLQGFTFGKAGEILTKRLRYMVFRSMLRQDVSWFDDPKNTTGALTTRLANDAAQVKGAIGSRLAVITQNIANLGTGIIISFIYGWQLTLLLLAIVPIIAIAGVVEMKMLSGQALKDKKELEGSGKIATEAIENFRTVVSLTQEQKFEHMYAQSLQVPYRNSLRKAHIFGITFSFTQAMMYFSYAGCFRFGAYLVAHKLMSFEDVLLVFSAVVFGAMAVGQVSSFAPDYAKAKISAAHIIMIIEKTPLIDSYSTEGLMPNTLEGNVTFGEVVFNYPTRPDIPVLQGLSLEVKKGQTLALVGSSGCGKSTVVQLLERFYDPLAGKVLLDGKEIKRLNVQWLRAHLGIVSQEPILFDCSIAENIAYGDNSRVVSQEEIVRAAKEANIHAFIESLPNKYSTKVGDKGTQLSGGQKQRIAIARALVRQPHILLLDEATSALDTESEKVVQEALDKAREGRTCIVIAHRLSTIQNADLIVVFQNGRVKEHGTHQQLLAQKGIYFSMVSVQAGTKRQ
# Outline: (§1)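 Mouse T-lymphoma L5178Y parental and retrovirally transfected P-gp-expressing L5178Y mdr cells were grown in McCoy's 5A with 10% heat-inactivated horse serum and 2 mM L-glutamine; the mdr line was precultured with 60 ng/mL colchicine. Cells (2 × 10^6/mL, serum-free) were preincubated with inhibitor 10 min at rt, then given rhodamine 123 for 20 min at 37 °C. They were washed twice and resuspended in PBS. Uptake was read by flow cytometry (1 × 10^4 cells). FAR is the mdr/parental quotient, each corrected by inhibitor-free controls.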
# [2] = molecular target: T1, ATP-dependent translocase ABCB1; assay: Reversal of human MDR1-mediated rhodamine 123 uptake in mouse L5178Y cells assessed as fluorescence activity ratio at 1 µM by flow cytometry relative to non p-gp expressing parental cell line
# [3] = molecular target: T1, ATP-dependent translocase ABCB1; assay: Reversal of human MDR1-mediated rhodamine 123 uptake in mouse L5178Y cells assessed as fluorescence activity ratio at 20 umol by flow cytometry relative to non p-gp expressing parental cell line; format: cell-based; outline: as §1
# L5178Y = assay: Cytotoxicity against mouse L5178Y cells at 20 umol by flow cytometric analysis; format: cell-based
SMILES,Ratio [1],Ratio [2],Ratio [3],Activity (L5178Y)
COc1ccc(CCN(C)CCCC(C#N)(c2ccc(OC)c(OC)c2)C(C)C)cc1OC (centres undefined) [VERAPAMIL],2.94,0.89,–,–
Cc1ccc(-c2ccn(Cc3ccccc3)c(=O)c2C#N)cc1,1.56,0.98,–,–
COC(=O)c1c(-c2ccccc2)ccn(Cc2ccccc2)c1=O,1.74,1.06,–,–
COC(=O)c1c(Cc2ccccc2)ccn(Cc2ccccc2)c1=O,1.68,1.09,–,–
N#Cc1c(-c2ccccc2)ccn(Cc2ccccc2)c1=O,1.71,0.99,–,–
Cc1ccccc1-c1ccn(Cc2ccccc2)c(=O)c1C#N,1.83,1.05,–,–
COc1ccccc1-c1ccn(Cc2ccccc2)c(=O)c1C#N,2.16,1.29,3.3,Non-toxic
N#Cc1c(Cc2ccccc2)ccn(Cc2ccccc2)c1=O,1.63,1.06,–,–
O=C(OCc1ccccc1)c1c(-c2ccccc2)ccn(Cc2ccccc2)c1=O,2.59,1.22,–,–
COC(=O)c1c(-c2ccc(OC)cc2)ccn(Cc2ccccc2)c1=O,1.91,0.94,–,–
COC(=O)c1c(-c2ccc(C)cc2)ccn(Cc2ccccc2)c1=O,1.75,0.94,–,–
COc1ccc(-c2ccn(Cc3ccccc3)c(=O)c2C#N)cc1,1.35,1.05,–,Non-toxic
COC(=O)c1c(-c2ccccc2C)ccn(Cc2ccccc2)c1=O,1.51,1.1,–,–
